Data: ChEMBL document CHEMBL4819107, “Substituted N-(4-amino-2-chlorophenyl)-5-chloro-2-hydroxybenzamide analogues potently inhibit respiratory syncytial virus (RSV) replication and RSV infection-associated inflammatory responses” (Bioorg Med Chem, 2021)
Active and inactive are the calls of the source. No cut-off for these calls is given here.

Columns and labels:
[1] = test system: Respiratory syncytial virus; assay: Antiviral activity against RSV infected in human A549 cells assessed as reduction in viral RNA at 10 uM measured upto 24 hrs by qRT-PCR analysis; assay type: functional, organism-based; settings: time hrs <=24
Outline: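 A549 cells infected with RSV (MOI 1), then given 10 μM compound. RSV genome copies in cells quantified by RT-qPCR at 6, 15 and 24 h post-treatment. A fusion inhibitor served as a reference control.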

[2] = test system: Respiratory syncytial virus; assay: Antiviral activity against RSV infected in human A549 cells assessed as reduction in viral genome copies at 10 uM measured after 15 hrs by RT-qPCR analysis
[3] = test system: Respiratory syncytial virus; assay: Antiviral activity against RSV infected in human A549 cells assessed as reduction in viral titer at 10 uM incubated for 15 hrs by immunostaining analysis; assay type: functional
Outline: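 RSV long strain (propagated in HEp-2, sucrose-gradient purified) infected A549 cells at MOI 1 for 2 h. Inoculum removed, then compound at 10 μM for 15 h. Progeny virus titred by immunostaining in HEp-2 cells with biotin-conjugated goat anti-RSV antibody. Log reduction = log10 mean titer of vehicle-treated cells minus log10 mean titer with compound.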

[4] = test system: A549; assay: Antiinflammatory activity against in human A549 cells transfected with PRDIII-I-Luc and IRF-3-Luc assessed as reduction in RSV-induced IRF3 activation at 10 uM incubated for 15 hrs by luciferase reporter gene assay; assay type: functional, cell-based
Outline: (§1)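 A549 cells transfected in triplicate with luciferase plasmids, either NF-κB-Luc or IRF-3-site reporters. At 20 h post-transfection, infected with RSV (MOI 1). Virus removed at 2 h, then 10 μM compound added for 15 h. Cells then harvested and lysed for luciferase activity.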

[5] = test system: A549; assay: Antiinflammatory activity against in human A549 cells transfected with NF-kappaB-Luc assessed as reduction in RSV-induced NF-kappaB activation at 10 uM incubated for 15 hrs by luciferase reporter gene assay; assay type: functional, cell-based; outline: as §1
[6] = test system: A549; assay: Antiinflammatory activity against in human A549 cells assessed as reduction in RSV-induced IRF3 mRNA expression at 10 uM incubated for 4 hrs by qRT-PCR analysis; assay type: functional, cell-based
[7] = test system: A549; assay: Antiinflammatory activity against in human A549 cells assessed as reduction in RSV-induced NF-kappaB mRNA expression at 10 uM incubated for 4 hrs by qRT-PCR analysis; assay type: functional, cell-based
[8] = test system: SAEC; assay: Antiinflammatory activity against in human SAEC cells assessed as reduction in RSV-induced TNF-alpha production at 10 uM incubated for 4 hrs by immunoassay; assay type: functional, cell-based
Outline: (§2)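 Primary small airway epithelial cells infected with RSV long strain at MOI 5. Virus removed at 2 h, then 10 μM compound added. Supernatant collected 4 h post-treatment. Cytokines/chemokines quantified with a multiplex human profiling bead kit (Bio-Plex).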

[9] = test system: A549; assay: Cytotoxicity against human A549 cells assessed as reduction in cell viability incubated for 15 hrs by trypan blue assay; settings: a549, 15 h
[10] = test system: SAEC; assay: Antiinflammatory activity against in human SAEC cells assessed as reduction in RSV-induced MIP-1beta production at 10 uM incubated for 4 hrs by immunoassay; assay type: functional, cell-based; outline: as §2
[11] = test system: SAEC; assay: Antiinflammatory activity against in human SAEC cells assessed as reduction in RSV-induced IL-6 production at 10 uM incubated for 4 hrs by immunoassay; assay type: functional, cell-based; outline: as §2
[12] = test system: Respiratory syncytial virus; assay: Antiviral activity against RSV infected in human A549 cells assessed as reduction in viral titer at 2.5 uM incubated for 15 hrs by immunostaining analysis; assay type: functional
Outline: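 Dose-response: A549 cells infected with RSV long strain at MOI 1, then treated with a range of compound concentrations for 15 h. Total virus harvested and titred by immunostaining in HEp-2 cells with biotin-conjugated goat anti-RSV antibody. Reduction expressed as log decrease in titer relative to vehicle (DMSO) control.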

[13] = test system: Respiratory syncytial virus; assay: Antiviral activity against RSV infected in human A549 cells assessed as reduction in viral phosphoprotein at 10 uM incubated for 15 hrs by Western blot analysis; assay type: functional, organism-based
Outline: (§3)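 A549 cells infected with RSV (MOI 1) and treated with 10 μM compound for 15 h. Viral proteins detected by western blot of lysates using anti-RSV or anti-F antibodies, with β-actin as loading control. Membranes blocked in 5% milk in TBS-Tween 20.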

[14] = test system: Respiratory syncytial virus; assay: Antiviral activity against RSV infected in human A549 cells assessed as reduction in viral matrix protein at 10 uM incubated for 15 hrs by Western blot analysis; assay type: functional, organism-based; outline: as §3
[15] = test system: Respiratory syncytial virus; assay: Antiviral activity against RSV infected in human A549 cells assessed as reduction in viral N protein at 10 uM incubated for 15 hrs by Western blot analysis; assay type: functional, organism-based; outline: as §3
[16] = biological target: T1, Nuclear factor NF-kappa-B complex (Homo sapiens) (UniProt Q00653+P19838+Q04206); assay: Inhibition of NF-kappaB in human A549 cells assessed as reduction in p65 Ser536 phosphorylation at 10 uM measured after 4 hrs by Western blot analysis; assay type: cell-based
T1 sequence (P19838 whole entry, looked up): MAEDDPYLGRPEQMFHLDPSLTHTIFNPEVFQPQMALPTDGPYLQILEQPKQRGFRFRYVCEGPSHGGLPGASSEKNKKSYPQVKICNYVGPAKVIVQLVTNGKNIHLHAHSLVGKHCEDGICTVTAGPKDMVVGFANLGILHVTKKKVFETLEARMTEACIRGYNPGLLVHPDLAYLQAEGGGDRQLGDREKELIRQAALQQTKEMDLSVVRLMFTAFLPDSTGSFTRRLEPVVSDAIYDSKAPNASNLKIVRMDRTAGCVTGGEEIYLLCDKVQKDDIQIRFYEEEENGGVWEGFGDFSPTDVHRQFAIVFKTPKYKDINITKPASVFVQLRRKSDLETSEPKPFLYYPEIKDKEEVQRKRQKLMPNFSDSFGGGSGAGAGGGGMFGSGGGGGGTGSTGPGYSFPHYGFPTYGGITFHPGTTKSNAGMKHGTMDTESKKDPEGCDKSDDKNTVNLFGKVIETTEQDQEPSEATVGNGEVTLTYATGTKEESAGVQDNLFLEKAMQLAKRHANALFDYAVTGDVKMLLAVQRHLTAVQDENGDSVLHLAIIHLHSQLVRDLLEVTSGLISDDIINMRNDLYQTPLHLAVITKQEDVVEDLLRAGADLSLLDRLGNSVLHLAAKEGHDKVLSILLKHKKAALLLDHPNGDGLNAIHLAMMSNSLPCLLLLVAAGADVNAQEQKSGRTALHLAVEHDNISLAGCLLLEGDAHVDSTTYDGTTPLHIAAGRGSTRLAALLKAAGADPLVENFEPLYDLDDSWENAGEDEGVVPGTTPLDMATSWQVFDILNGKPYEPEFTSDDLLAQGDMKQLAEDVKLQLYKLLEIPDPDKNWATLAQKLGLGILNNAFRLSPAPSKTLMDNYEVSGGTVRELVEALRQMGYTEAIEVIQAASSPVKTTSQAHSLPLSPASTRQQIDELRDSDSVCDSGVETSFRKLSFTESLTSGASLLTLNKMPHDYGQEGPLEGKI
T1 sequence (Q00653 whole entry, looked up): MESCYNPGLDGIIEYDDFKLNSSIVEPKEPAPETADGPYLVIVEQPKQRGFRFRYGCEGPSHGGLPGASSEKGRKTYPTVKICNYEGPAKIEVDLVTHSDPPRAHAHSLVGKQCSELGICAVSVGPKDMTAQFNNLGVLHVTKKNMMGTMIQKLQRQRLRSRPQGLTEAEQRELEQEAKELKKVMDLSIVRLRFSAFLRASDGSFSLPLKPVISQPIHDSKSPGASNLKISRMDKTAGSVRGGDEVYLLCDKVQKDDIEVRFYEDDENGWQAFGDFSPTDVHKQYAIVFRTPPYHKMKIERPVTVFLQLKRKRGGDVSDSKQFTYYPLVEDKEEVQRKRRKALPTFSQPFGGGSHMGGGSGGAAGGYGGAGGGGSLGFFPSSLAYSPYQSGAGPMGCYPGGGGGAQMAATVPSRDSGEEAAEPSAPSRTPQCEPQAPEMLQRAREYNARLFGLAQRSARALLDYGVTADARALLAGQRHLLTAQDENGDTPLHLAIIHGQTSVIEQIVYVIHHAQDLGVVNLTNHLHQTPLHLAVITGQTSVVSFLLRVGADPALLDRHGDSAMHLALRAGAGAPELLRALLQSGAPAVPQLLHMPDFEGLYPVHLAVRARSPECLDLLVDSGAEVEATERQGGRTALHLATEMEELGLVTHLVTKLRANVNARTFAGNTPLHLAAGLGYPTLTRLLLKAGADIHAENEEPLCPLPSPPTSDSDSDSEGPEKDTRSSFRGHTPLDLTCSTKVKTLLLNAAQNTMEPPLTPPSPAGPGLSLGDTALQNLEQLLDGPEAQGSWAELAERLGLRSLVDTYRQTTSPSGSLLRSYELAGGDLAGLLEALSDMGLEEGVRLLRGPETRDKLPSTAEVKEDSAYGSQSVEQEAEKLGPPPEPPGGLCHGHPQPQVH
T1 sequence (Q04206 whole entry, looked up): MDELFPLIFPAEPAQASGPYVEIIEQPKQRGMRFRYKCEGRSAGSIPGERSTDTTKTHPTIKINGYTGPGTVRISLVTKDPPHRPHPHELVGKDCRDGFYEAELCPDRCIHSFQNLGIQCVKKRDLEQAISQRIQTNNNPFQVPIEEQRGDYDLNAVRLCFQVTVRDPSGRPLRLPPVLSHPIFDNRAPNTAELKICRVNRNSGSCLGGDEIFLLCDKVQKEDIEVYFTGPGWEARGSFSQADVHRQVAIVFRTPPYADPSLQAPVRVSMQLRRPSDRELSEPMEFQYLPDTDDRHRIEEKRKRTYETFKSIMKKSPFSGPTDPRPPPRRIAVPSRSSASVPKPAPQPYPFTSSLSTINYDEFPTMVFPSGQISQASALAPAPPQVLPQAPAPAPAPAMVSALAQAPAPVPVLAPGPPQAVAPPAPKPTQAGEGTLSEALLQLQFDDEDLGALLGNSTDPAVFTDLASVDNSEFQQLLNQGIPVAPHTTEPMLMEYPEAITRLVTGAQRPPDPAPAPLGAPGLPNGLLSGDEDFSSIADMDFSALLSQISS
Outline: (§4)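 A549 cells infected or mock-infected with RSV (MOI 5), then treated with 10 μM compound for 4 h. Nuclear extracts (or total lysates) prepared, resolved by SDS-PAGE, transferred to PVDF, and probed by western blot. β-actin as loading control.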

[17] = biological target: T1, Nuclear factor NF-kappa-B complex (Homo sapiens); assay: Inhibition of NF-kappaB in human A549 cells assessed as reduction in p65 nuclear translocation at 10 uM measured after 4 hrs by Western blot analysis; assay type: cell-based; outline: as §4
[18] = biological target: T1, Nuclear factor NF-kappa-B complex (Homo sapiens); assay: Inhibition of NF-kappaB in human A549 cells assessed as reduction in p65 Ser276 phosphorylation at 10 uM measured after 4 hrs by Western blot analysis; assay type: cell-based; outline: as §4
[19] = biological target: T1, Nuclear factor NF-kappa-B complex (Homo sapiens); assay: Inhibition of NF-kappaB in human A549 cells assessed as reduction in p65 Ser536 phosphorylation at 10 uM measured after 15 hrs by Western blot analysis; assay type: cell-based
Outline: (§5)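 A549 cells infected or mock-infected with RSV (MOI 1), then treated with 10 μM compound for 15 h. Nuclear extracts prepared and analysed by western blot after SDS-PAGE and PVDF transfer. β-actin as loading control.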

[20] = biological target: T1, Nuclear factor NF-kappa-B complex (Homo sapiens); assay: Inhibition of NF-kappaB in human A549 cells assessed as reduction in p65 nuclear translocation at 10 uM measured after 15 hrs by Western blot analysis; assay type: cell-based; outline: as §5
[21] = biological target: T1, Nuclear factor NF-kappa-B complex (Homo sapiens); assay: Inhibition of NF-kappaB in human A549 cells assessed as reduction in p65 Ser276 phosphorylation at 10 uM measured after 15 hrs by Western blot analysis; assay type: cell-based; outline: as §5
[22] = biological target: T2, Interferon regulatory factor 3 (Homo sapiens) (UniProt Q14653); assay: Inhibition of poly I:C-induced IRF3 (unknown origin) transfected in human HEK293 cells co-transfected with IRF3-Luc gene incubated for 4 hrs by luciferase reporter gene; assay type: cell-based
T2 sequence (whole entry): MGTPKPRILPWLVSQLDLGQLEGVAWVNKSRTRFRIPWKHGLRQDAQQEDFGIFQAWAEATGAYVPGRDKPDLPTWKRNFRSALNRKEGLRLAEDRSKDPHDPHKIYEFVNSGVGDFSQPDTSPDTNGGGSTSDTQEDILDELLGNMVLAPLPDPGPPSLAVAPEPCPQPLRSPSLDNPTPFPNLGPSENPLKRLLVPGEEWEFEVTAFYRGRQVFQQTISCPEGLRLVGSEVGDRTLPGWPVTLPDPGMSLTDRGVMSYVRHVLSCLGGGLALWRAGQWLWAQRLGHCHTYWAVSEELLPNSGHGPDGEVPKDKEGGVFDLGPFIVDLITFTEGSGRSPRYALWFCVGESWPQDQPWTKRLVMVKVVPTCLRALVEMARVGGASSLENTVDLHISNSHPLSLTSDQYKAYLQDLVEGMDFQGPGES
Outline: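 HEK-293 cells transiently transfected with IRF-3 or NF-κB luciferase reporter. At 15 h post-transfection, cells transfected with Poly I:C in the presence of compound. Luciferase activity then measured.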

[23] = biological target: T1, Nuclear factor NF-kappa-B complex (Homo sapiens); assay: Inhibition of TNF-alpha-induced NF-kappaB (unknown origin) transfected in human HEK293 cells co-transfected with NF-kappaB-Luc gene incubated for 4 hrs by luciferase reporter gene; assay type: cell-based
Outline: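 HEK-293 cells transiently transfected with NF-κB luciferase reporter. At 15 h post-transfection, stimulated with 10 ng/ml TNF-α in the presence of compound. Luciferase activity then measured.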

[24] = biological target: Interferon regulatory factor 3 (Homo sapiens) (UniProt Q14653); assay: Inhibition of IRF3 in RSV-infected human A549 cells assessed as reduction in IRF3 nuclear translocation at 10 uM measured upto 15 hrs by Western blot analysis; settings: time hrs <=15
[25] = biological target: Interferon regulatory factor 3 (Homo sapiens) (UniProt Q14653); assay: Inhibition of IRF3 in RSV-infected human A549 cells assessed as reduction in IRF3 Ser396 phosphorylation at 10 uM measured upto 15 hrs by Western blot analysis; settings: time hrs <=15

Row | Structure (SMILES) | log(activity) [3] | inhibition [4] | inhibition [5] | inhibition [6] | inhibition [7] | CC50 [9] [µM] | other results
1 | CS(=O)(=O)CCCn1c(Cn2c(=O)n(CC(F)(F)F)c3ccncc32)cc2cc(Cl)ccc21 |  |  |  |  |  |  | inhibition [1]: Active; inhibition [2]: inactive
2 | CCCN(CCC)c1ccc(NC(=O)c2cc(Cl)ccc2O)c(Cl)c1 | 1.91 | Active | Active | Active | Active | 323 | inhibition [8]: Active
3 | O=C(Nc1ccc(NCc2ccccc2)cc1Cl)c1cc(Cl)ccc1O | 1.53 |  |  |  |  | 81.3 | 
4 | O=C(Nc1ccc(NCc2ccc(F)cc2)cc1Cl)c1cc(Cl)ccc1O | 1.54 |  |  |  |  |  | 
5 | O=C(Nc1ccc(N2CCOCC2)cc1Cl)c1cc(Cl)ccc1O | 1.74 | Active | Active | Active | Active | 89.9 | 
6 | O=C(Nc1ccc(NCCCO)cc1Cl)c1cc(Cl)ccc1O | -0.16 |  |  |  |  |  | 
7 | CC1(Nc2ccc(NC(=O)c3cc(Cl)ccc3O)c(Cl)c2)CCCCC1 | 1.82 | Active | inactive | Active | Active | 86.5 | inhibition [10]: Active; inhibition [11]: Active; inhibition [8]: Active; log(activity) [12]: 1.57; inhibition [1]: Active; inhibition [13]: Active; inhibition [14]: Active; inhibition [15]: Active; inhibition [16]: Active; inhibition [17]: Active; inhibition [18]: inactive; inhibition [19]: Active; inhibition [20]: Active; inhibition [21]: inactive; inhibition [22]: Active; inhibition [23]: inactive; inhibition [24]: Active; inhibition [25]: Active
8 | O=C(Nc1ccc(NCC2CCCC2)cc1Cl)c1cc(Cl)ccc1O | 1.42 |  |  |  |  | 141 | 
9 | CC(C)Nc1ccc(NC(=O)c2cc(Cl)ccc2O)c(Cl)c1 | 1.88 | Active | Active | Active | Active | 82.7 | 
10 | O=C(Nc1ccc(N2CCCC2)cc1Cl)c1cc(Cl)ccc1O | 1.51 |  |  |  |  |  | 
11 | CCCCCCC(C)Nc1ccc(NC(=O)c2cc(Cl)ccc2O)c(Cl)c1 (stereo not drawn) | 1.16 |  |  |  |  | 18.6 | 
12 | O=C(Nc1ccc(NCc2cc(C(F)(F)F)cc(C(F)(F)F)c2)cc1Cl)c1cc(Cl)ccc1O | 2.59 |  |  |  |  | 22.9 | 
13 | CC(C)(C)OC(=O)N1CCC(CNc2ccc(NC(=O)c3cc(Cl)ccc3O)c(Cl)c2)CC1 | 1.53 |  |  |  |  |  | 
14 | Nc1ccc(NC(=O)c2cc(Cl)ccc2O)c(Cl)c1 | -0.01 |  |  |  |  |  | 
15 | O=C(Nc1ccc(NC2CCCC2)cc1Cl)c1cc(Cl)ccc1O | 1.44 |  |  |  |  |  | 
16 | CCCNc1ccc(NC(=O)c2cc(Cl)ccc2O)c(Cl)c1 | 1.82 | Active | Active | Active | Active | 69.7 | inhibition [10]: Active
17 | CCCC(C)(C)Nc1ccc(NC(=O)c2cc(Cl)ccc2O)c(Cl)c1 | 1.81 |  |  |  |  | 23.7 | 
18 | CC(=O)Nc1ccc(NC(=O)c2cc(Cl)ccc2O)c(Cl)c1 | 0.09 |  |  |  |  |  | 
19 | O=C(Nc1ccc(NCC2CCNCC2)cc1Cl)c1cc(Cl)ccc1O | -0.07 |  |  |  |  |  | 
20 | O=C(Nc1ccc(NCc2cccnc2)cc1Cl)c1cc(Cl)ccc1O | 0.54 | inactive | inactive | inactive | inactive |  | inhibition [10]: inactive; inhibition [11]: inactive; inhibition [8]: inactive
